Sampled rows, rich in hits. Any-hit rate of the full collection: about 1%.
procasp7 counter – counter-screen for procaspase-3 activators: activators of human procaspase-7 | P55210 | recombinant procaspase-7, Ac-DEVD-pNA absorbance 405 nm; D23A/D198A/D206A triple mutant, cannot self-cleave; scale: DMSO 0, 5 µM enzyme 100 | activation, % at 8.5 µM | hit rate 0.093% among 330,000 | AID 463210;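 active = percent activation above the screen-wide mean plus 3 SD, cut at about 25% in these data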
Target sequence (P55210 whole entry D23A/D198A/D206A): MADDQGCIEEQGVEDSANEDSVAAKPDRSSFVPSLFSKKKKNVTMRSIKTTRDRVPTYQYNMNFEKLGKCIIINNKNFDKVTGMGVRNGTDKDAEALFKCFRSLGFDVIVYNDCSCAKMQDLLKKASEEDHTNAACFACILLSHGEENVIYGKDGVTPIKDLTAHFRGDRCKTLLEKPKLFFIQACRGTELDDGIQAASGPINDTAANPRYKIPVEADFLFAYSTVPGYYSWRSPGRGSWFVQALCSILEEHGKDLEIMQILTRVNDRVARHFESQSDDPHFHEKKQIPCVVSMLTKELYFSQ
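System: Uncleavable procaspase-7 mutant enzyme; Amount: 2 µM procaspase-7 mutant as dispensed; Schedule: 1 h compound preincubation, 2 h substrate cleavage, 25 °C; Measured by: 405 nm absorbance of p-nitroaniline; Evaluation: percent activation from buffer-corrected 0–120 min absorbance change; Control set: low DMSO alone, high DMSO plus 5 µM PC-7.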
PREPL inhibitor – inhibits the human prolyl oligopeptidase-like enzyme | recombinant PREPL, fluorescence polarization activity-based probe | inhibition, % at 5.96 µM | hit rate 0.68% among 320,000; in the data active = inhibition above about 43%;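 also: 0% = enzyme with DMSO and 100% = wells lacking enzyme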
proCasp3 act – procaspase-3 (human) activation. P42574. recombinant procaspase-3 D3A, Ac-DEVD-pNA absorbance 405 nm. activation, % at 8.5 µM. hit rate 0.11% among 330,000;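 active = activation above the mean of all tested compounds plus 3 SD, cut at about 21% in these data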;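 also: 0% = DMSO alone and 100% = DMSO wells spiked with extra 5 µM PC-3 D3A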
Target sequence (P42574 whole entry D9A/D28A/D175A): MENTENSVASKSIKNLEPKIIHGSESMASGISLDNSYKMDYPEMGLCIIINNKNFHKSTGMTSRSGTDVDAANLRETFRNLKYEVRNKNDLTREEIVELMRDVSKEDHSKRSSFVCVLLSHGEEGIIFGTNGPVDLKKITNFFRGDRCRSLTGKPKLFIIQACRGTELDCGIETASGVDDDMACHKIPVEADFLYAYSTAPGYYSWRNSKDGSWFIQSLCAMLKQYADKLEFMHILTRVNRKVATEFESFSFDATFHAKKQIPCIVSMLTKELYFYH
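Test system: Procaspase-3 D3A mutant; medium: Zinc-free HEPES/NaCl buffer with 0.01% Triton X-100 at pH 7.4; reagent: DEVD-pNA substrate; doses: one concentration, 8.5 µM nominal, 0.8% DMSO; times: 1 h preincubation plus 2 h reaction at 25 °C; signal: Epi-absorbance at 405 nm of released p-nitroaniline, 0 and 120 min; replicates: singlicate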
LYPLA2 inh – blocks human lysophospholipase 2, a PME1 counter-screen | O95372 | recombinant LYPLA2, FP-Rh probe fluorescence polarization | inhibition, % at 5.9 µM | hit rate 0.38% among 320,000 | AID 2177;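 active = inhibition above the screen-wide mean plus 3 SD, limit set per campaign, cut at about 26% in these data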;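 also: 0% = LYPLA2 with DMSO and 100% = wells lacking LYPLA2 enzyme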
LYPLA1 inh – blocks human lysophospholipase 1, a PME1 counter-screen. hit rate 0.16% among 320,000. recombinant LYPLA1, FP-Rh probe fluorescence polarization. inhibition, % at 5.9 µM. O75608;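 active = inhibition above the mean of all tested compounds plus 3 SD, set per campaign, cut at about 14% in these data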;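 also: inhibitors block serine hydrolase probe labeling of LYPLA1 so polarization falls; 0% = enzyme with DMSO and 100% = wells lacking LYPLA1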
LYPLA1 confirm – counter-screen for PME1 inhibitors: confirmation of human LYPLA1 inhibitors; shares compounds with LYPLA1 inh; inhibition, % at 5.9 µM; AID 2233; recombinant LYPLA1, FP-Rh probe fluorescence polarization; hit rate 69% among 480;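 active = mean inhibition across replicates above the hit cutoff set in the primary screen, cut at about 15% in these data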;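 also: loss of FP-Rh probe labeling of LYPLA1 seen as lower polarization; 0% = LYPLA1 with DMSO and 100% = wells lacking LYPLA1 enzyme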
LYPLA2 conf – counter-screen for PME1 inhibitors: confirmation of human LYPLA2 inhibitors | shares compounds with LYPLA2 inh | recombinant LYPLA2, FP-Rh probe fluorescence polarization | inhibition, % at 5.9 µM | hit rate 72% among 1,100;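 active = mean inhibition across replicates above the hit cutoff set in the primary screen, cut at about 26% in these data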;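 also: blocked labeling of the enzyme by serine hydrolase FP-Rh probe lowers polarization; 0% = enzyme with DMSO and 100% = wells lacking LYPLA2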
Active calls of the source: *.

How did Cc1cc(C)c2c(n1)SCC(=O)N2CC(=O)Nc1ccc(Br)c(C)c1 do in these assays?
procasp7 counter: 0; PREPL inhibitor: 11; proCasp3 act: 0; LYPLA2 inh: 56*; LYPLA1 inh: -3; LYPLA2 conf: 33*

Results for CC(C)c1ccc(C(O)P(=O)(OCc2ccccc2)c2ccc(N(C)C)cc2)cc1 (stereo not given) ?
procasp7 counter: -3; PREPL inhibitor: 34; proCasp3 act: -8; LYPLA2 inh: 0; LYPLA1 inh: 0

What do the screens show for `CCCCCCCC[n+]1cccc(C(=O)N(CC)CC)c1`?
procasp7 counter: 1; PREPL inhibitor: 1; proCasp3 act: 8; LYPLA2 inh: 1; LYPLA1 inh: 0

What do the screens show for `COc1ccc(C2CC(c3ccc(F)cc3)Nc3nc(N)nn32)cc1` (stereo not given)?
procasp7 counter: 6; PREPL inhibitor: 38; proCasp3 act: 2; LYPLA2 inh: -2; LYPLA1 inh: 1

What do the screens show for `CN(Cc1nc(-c2cccnc2)no1)S(=O)(=O)c1ccccc1`?
procasp7 counter: 2; PREPL inhibitor: -6; proCasp3 act: 5; LYPLA2 inh: 6; LYPLA1 inh: -1

Results for CSCc1c(C(=O)N2CCCc3ccccc32)oc2ccccc12 ?
procasp7 counter: 14; PREPL inhibitor: -10; proCasp3 act: 2; LYPLA2 inh: 6; LYPLA1 inh: 2

Results for O=[N+]([O-])c1ccc(N2CCC(=NOCc3ccc(Cl)cc3)CC2)cc1 ?
procasp7 counter: -2; PREPL inhibitor: -34; proCasp3 act: 5; LYPLA2 inh: 78*; LYPLA1 inh: 58*; LYPLA1 confirm: 70*; LYPLA2 conf: 75*

How did Cc1cc(OCc2cc(C(=O)N3CCC(Oc4cccnc4)CC3)no2)cc(C)c1Cl do in these assays?
procasp7 counter: 7; PREPL inhibitor: 6; proCasp3 act: -2; LYPLA2 inh: 59*; LYPLA1 inh: 30*; LYPLA1 confirm: 33*; LYPLA2 conf: 62*

Results for O=C1C=C(N2CCCCC2)c2ccccc2C1=O ?
procasp7 counter: -3; PREPL inhibitor: 13; proCasp3 act: -3; LYPLA2 inh: 27*; LYPLA1 inh: 40*; LYPLA1 confirm: 37*; LYPLA2 conf: 32*

How did C/C(=C\c1ccccc1)CN1CCN(c2cccc(Cl)c2)CC1 do in these assays?
procasp7 counter: 1; PREPL inhibitor: 13; proCasp3 act: 1; LYPLA2 inh: 37*; LYPLA1 inh: 25*; LYPLA1 confirm: 42*; LYPLA2 conf: 44*

Results for Cc1cc(CCCCCCCCc2cc(C)cc(=O)o2)oc(=O)c1 ?
procasp7 counter: 1; PREPL inhibitor: 1; proCasp3 act: -1; LYPLA2 inh: 37*; LYPLA1 inh: 14; LYPLA2 conf: 45*

Results for O=c1ccc2c(-c3ccccc3)c3ccc(O)cc3oc-2c1 ?
procasp7 counter: -12; PREPL inhibitor: 34; proCasp3 act: -12; LYPLA2 inh: 41*; LYPLA1 inh: 46*; LYPLA1 confirm: 33*; LYPLA2 conf: 29*

How did COc1ccc(-n2nc(C(=O)NCC(=O)N3CCN(c4cccc(Cl)c4)CC3)c3ccccc3c2=O)c(OC)c1 do in these assays?
procasp7 counter: 1; PREPL inhibitor: 16; proCasp3 act: -2; LYPLA2 inh: 83*; LYPLA1 inh: 49*; LYPLA1 confirm: 49*; LYPLA2 conf: 68*

What do the screens show for `CCCCCC1C/C(=N\O)C=C(C)C1C(=O)OC` (stereo not given)?
procasp7 counter: -5; PREPL inhibitor: 3; proCasp3 act: -4; LYPLA2 inh: 0; LYPLA1 inh: 1

How did Cc1nc(C(=O)NC2CCOCC2)sc1C1(C)CC(c2cccc([N+](=O)[O-])c2)=NO1 (stereo not given) do in these assays?
procasp7 counter: -5; PREPL inhibitor: -8; proCasp3 act: 3; LYPLA2 inh: 34*; LYPLA1 inh: -2; LYPLA2 conf: 45*

Results for COc1cccc(NC(=O)CN2C(=O)COc3ccc(S(=O)(=O)N4CCCCCC4)cc32)c1 ?
procasp7 counter: 15; PREPL inhibitor: 17; proCasp3 act: 10; LYPLA2 inh: 35*; LYPLA1 inh: 1; LYPLA2 conf: 38*

What do the screens show for `C=CCn1c(=NC(=O)c2sc3ccccc3c2Cl)sc2cc(S(N)(=O)=O)ccc21`?
procasp7 counter: -1; PREPL inhibitor: -14; proCasp3 act: -4; LYPLA2 inh: -19; LYPLA1 inh: -4

How did CSc1nsc(/C=C/Nc2ccc(O)cc2C)c1C#N do in these assays?
procasp7 counter: -22; PREPL inhibitor: 24; proCasp3 act: -15; LYPLA2 inh: 30*; LYPLA1 inh: 22*; LYPLA1 confirm: -7; LYPLA2 conf: -7

Results for O=C(Cn1nc(-c2ccco2)ccc1=O)Nc1cc(Cl)ccc1Cl ?
procasp7 counter: -6; PREPL inhibitor: 1; proCasp3 act: -5; LYPLA2 inh: 12; LYPLA1 inh: -1

How did Cc1cccc(C)c1NC(=O)CN1C(=O)S/C(=C\c2cccn2-c2cccc(C(=O)O)c2)C1=O do in these assays?
procasp7 counter: -20; PREPL inhibitor: 14; proCasp3 act: -3; LYPLA2 inh: 4; LYPLA1 inh: 2

Results for COc1ccc(OC)c(CCNC(=O)Cn2cccc2C(=O)c2ccccc2C)c1 ?
procasp7 counter: 3; PREPL inhibitor: -1; proCasp3 act: 4; LYPLA2 inh: -1; LYPLA1 inh: 2

How did CCN(CC)C(=O)C1c2ccccc2Oc2ccccc21 do in these assays?
procasp7 counter: 2; PREPL inhibitor: 54*; proCasp3 act: -5; LYPLA2 inh: 72*; LYPLA1 inh: 58*; LYPLA1 confirm: 2; LYPLA2 conf: 3

Results for CCOC(=O)C1CCCN(C(=O)c2ccc(C(=O)c3ccccc3)cc2)C1 (stereo not given) ?
procasp7 counter: -5; PREPL inhibitor: 9; proCasp3 act: 2; LYPLA2 inh: 2; LYPLA1 inh: 1

How did CCn1ncc(Br)c1C(=O)Nc1cc(C)cc(C)c1 do in these assays?
procasp7 counter: 7; PREPL inhibitor: 2; proCasp3 act: -7; LYPLA2 inh: -1; LYPLA1 inh: 1

How did Cc1ccc(C(=O)ON=C2CCN(c3ccc([N+](=O)[O-])cc3)CC2)cc1 do in these assays?
procasp7 counter: 5; PREPL inhibitor: 16; proCasp3 act: -4; LYPLA2 inh: 55*; LYPLA1 inh: 23*; LYPLA1 confirm: 28*; LYPLA2 conf: 47*

Bioassay records (PubChem)
